Laboratory results: ChEMBL document CHEMBL1148178, “Dicranin, an antimicrobial and 15-lipoxygenase inhibitor from the moss Dicranum scoparium” (1993)
Calls of active or inactive are those of the source. No cut-off for these calls is given here.

How the values were obtained:
[1] = tested on: Bacillus subtilis; test: Antibacterial activity against Bacillus subtilis NCIB 3610 at 1000 ug/disk after 24 hrs by disk diffusion assay; assay type: functional; settings: read-out: Diameter of inhibition zone
In short: (§1)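 Sterile 6 mm filter-paper disc bearing sample set in the centre of a Petri dish of 15 ml plate count agar. Overlaid with 3 ml soft nutrient agar (nutrient broth + 0.7% agar) seeded with 1% of a 16–18 h culture of the test strain. Read-out is the diameter of the growth-free zone around the disc.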

[2] = tested on: Geobacillus stearothermophilus; test: Antibacterial activity against Bacillus stearothermophilus NCA 1518 at 1000 ug/disk after 24 hrs by disk diffusion assay; assay type: functional; settings: read-out: Diameter of inhibition zone; in short: as §1
[3] = tested on: Enterococcus faecalis; test: Antibacterial activity against Streptococcus faecalis NCIB 775 at 1000 ug/disk after 24 hrs by disk diffusion assay; assay type: functional; settings: read-out: Diameter of inhibition zone
In short: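 Test material loaded onto 6 mm sterile filter-paper discs. Each disc sits at the centre of a plate of 15 ml plate count agar overlaid with 3 ml soft nutrient agar (nutrient broth + 0.7% agar) carrying 1% of a 16–18 h culture. Activity is read as the diameter of the no-growth zone around the disc.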

[4] = tested on: Bacillus cereus; test: Antibacterial activity against Bacillus cereus NCIB 3329 at 500 ug/disk after 24 hrs by disk diffusion assay; assay type: functional; settings: read-out: Diameter of inhibition zone; in short: as §1
[5] = tested on: Staphylococcus aureus; test: Antibacterial activity against Staphylococcus aureus T-AQ 49/YF29 at 1000 ug/disk after 24 hrs by disk diffusion assay; assay type: functional; settings: read-out: Diameter of inhibition zone; in short: as §1
[6] = tested on: Pseudomonas putida; test: Antibacterial activity against Pseudomonas putida T-AQ 18/YF18 after 24 hrs by disk diffusion assay; assay type: functional, organism-based; in short: as §1
[7] = tested on: Pseudomonas aeruginosa; test: Antibacterial activity against Pseudomonas aeruginosa ATCC 10145 after 24 hrs by disk diffusion assay; assay type: functional, organism-based; in short: as §1
[8] = tested on: Bacillus subtilis; test: Antibacterial activity against Bacillus subtilis NCIB 3610 after 24 hrs by disk diffusion assay; assay type: functional, organism-based; in short: as §1
[9] = tested on: Escherichia coli; test: Antibacterial activity against Escherichia coli B74-1 after 24 hrs by disk diffusion assay; assay type: functional, organism-based; in short: as §1
[10] = tested on: Salmonella typhimurium; test: Antibacterial activity against Salmonella Typhimurium NCIB 10248 after 24 hrs by disk diffusion assay; assay type: functional, organism-based; settings: Salmonella enterica subsp. enterica serovar Typhimurium; in short: as §1
[11] = tested on: Geobacillus stearothermophilus; test: Antibacterial activity against Bacillus stearothermophilus NCA 1518 after 24 hrs by disk diffusion assay; assay type: functional, organism-based; in short: as §1
[12] = tested on: Staphylococcus aureus; test: Antibacterial activity against Staphylococcus aureus T-AQ 49/YF29 after 24 hrs by disk diffusion assay; assay type: functional, organism-based; in short: as §1
[13] = tested on: Bacillus cereus; test: Antibacterial activity against Bacillus cereus NCIB 3329 after 24 hrs by disk diffusion assay; assay type: functional, organism-based; in short: as §1
[14] = tested on: Enterococcus faecalis; test: Antibacterial activity against Streptococcus faecalis NCIB 775 after 24 hrs by disk diffusion assay; assay type: functional, organism-based; in short: as §1

| SMILES | zone of inhibition at 1000 µg/disc [1] [mm] | zone of inhibition at 1000 µg/disc [2] [mm] | zone of inhibition at 1000 µg/disc [3] [mm] | zone of inhibition at 500 µg/disc [4] [mm] | zone of inhibition at 1000 µg/disc [5] [mm] | Activity [6] | Activity [7] | Activity [8] | Activity [9] | Activity [10] | Activity [11] | Activity [12] | Activity [13] | Activity [14] |
| --- | --- | --- | --- | --- | --- | --- | --- | --- | --- | --- | --- | --- | --- | --- |
| CCCCCC/C=C\CCCCCCCC(=O)O [PALMITOLEIC ACID] | 14 | 45 | 20 | 14 | 22 |  |  |  |  |  |  |  |  |  |
| CC/C=C\C/C=C\C/C=C\C/C=C\CCCCC(=O)O |  |  |  |  |  | Active | Active | Active | Active | Active | Active | Active | Active | Active |
